# Molecular target: Histone deacetylase
# Assay: Inhibitory concentration against human histone deacetylase
# Format: protein assay
# Conditions: not given
row,SMILES,IC50
1,C#CCNCCCCCC(=O)Nc1ccccc1,> 100 µM
2,O=CN(O)CCCCCCCC(=O)Nc1ccccc1,2.8 µM
3,CSCCCCCCC(=O)Nc1ccccc1,> 100 µM
4,NCC(=O)NCCCCCC(=O)Nc1ccccc1,> 100 µM
5,O=C(CCCCCCS(=O)(=O)NO)Nc1ccccc1,> 100 µM
6,CNC(=O)C(=O)CCCCCCC(=O)Nc1ccccc1,0.34 µM
7,O=C(CCCCCCS)Nc1nc2ccccc2s1,0.34 µM
8,C#CCN(CC#C)CCCCCC(=O)Nc1ccccc1,> 100 µM
9,O=C(CO)NCCCCCC(=O)Nc1ccccc1,> 100 µM

# Same assay, conditions: read-out: IC50
row,SMILES,IC50
1,CN(C)c1ccc(C(=O)NCCCCCCS)cc1,0.61 µM
2,O=C(NCCCCCCS)c1ccccc1,0.36 µM
3,O=C(CCCCCCS)Nc1nc(-c2ccccc2)cs1,0.17 µM
4,O=C(CCCCCCS)Nc1cccnc1,0.11 µM
5,O=C(CCCCCCS)Nc1cccc(Oc2ccccc2)c1,0.21 µM
6,O=C(CCCCCCS)Nc1ccc(Oc2ccccc2)cc1,0.62 µM
7,O=C(CCCCCCS)Nc1cccc(-c2ccccc2)c1,0.075 µM
8,O=C(NCCCCCCS)c1ccc2ccccc2c1,0.085 µM
9,CN(C)c1ccc(NC(=O)CCCCCCS)cc1,1.2 µM
10,O=C(CCCCCCS)Nc1ccc(-c2ccccc2)cc1,1.1 µM
11,SCCCCCCOc1ccccc1,11 µM
12,O=C(NCCCCCCS)c1cc2ccccc2[nH]1,0.1 µM

# Test system: not listed separately
# Assay: Effective Concentration of compound to inhibit the growth of human RXF-631L cells
# Format: functional, cell-based
# Conditions: not given
row,SMILES,EC50
1,CC(C)C(=O)SCCCCCCC(=O)Nc1nc(-c2ccccc2)cs1,2.4 µM

# Molecular target: Histone deacetylase (Homo sapiens) (UniProt Q13547+O15379+Q9UBN7+Q92769+Q9UQL6+Q8WUI4+Q9BY41+Q96DB2+P56524+Q9UKV0+Q969S8)
# Conditions: at 100 µM
row,SMILES,inhibition
1,CC(=O)SCCCCCCC(=O)Nc1ccccc1,85%
2,C#CCNCCCCCC(=O)Nc1ccccc1,14%
3,CSCCCCCCC(=O)Nc1ccccc1,11%
4,O=C(CCCCCCS(=O)(=O)NO)Nc1ccccc1,14%
5,C#CCN(CC#C)CCCCCC(=O)Nc1ccccc1,0%

# Test system: NCI-H460
# Assay: Inhibition of human lung cancer NCI-H460 cell growth
# Format: functional, cell-based
# Conditions: not given
# Summary of the method: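 Cells seeded at 1500/well, 37 °C; after 24 h exposed to compounds at various concentrations in 10% FBS RPMI-1640, 37 °C, 5% CO₂, 48 h. Stained with 0.5 mg/mL methylene blue, room temperature, 30 min; dye dissolved in 3% aqueous HCl, absorbance at 660 nm. EC₅₀ reported as mean of at least two experiments.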
row,SMILES,EC50
1,CC(=O)SCCCCCCC(=O)Nc1ccccc1,36 µM
2,CCC(=O)SCCCCCCC(=O)Nc1ccccc1,28 µM
3,CC(C)C(=O)SCCCCCCNC(=O)c1cc2ccccc2o1,4.1 µM
4,CC(C)(C)C(=O)OCSCCCCCCC(=O)Nc1ccccc1,25 µM
5,O=C(CCCCCCSC(=O)c1ccc([N+](=O)[O-])cc1)Nc1ccccc1,24 µM
6,O=C(CCCCCCSSCCCCCCC(=O)Nc1ccccc1)Nc1ccccc1,> 50 µM
7,O=C(CCCCCCSC(=O)C1CCCC1)Nc1ccccc1,21 µM
8,CC(C)C(=O)SCCCCCCC(=O)Nc1cccc(-c2ccccc2)c1,2.8 µM
9,CC(C)C(=O)SCCCCCCC(=O)Nc1cnc2ccccc2c1,8 µM
10,CC(C)C(=O)SCCCCCCC(=O)Nc1cccnc1,2.9 µM
11,CCCC(=O)SCCCCCCC(=O)Nc1ccccc1,22 µM
12,CC(C)(C)C(=O)SCCCCCCC(=O)Nc1ccccc1,> 50 µM
13,CC(C)C(=O)SCCCCCCNC(=O)c1ccc2ccccc2c1,12 µM
14,CC(C)C(=O)SCCCCCCC(=O)Nc1nc2ccccc2s1,9.5 µM
15,O=C(CCCCCCSC(=O)C1CC1)Nc1ccccc1,27 µM
16,CC(C)C(=O)SCCCCCCNC(=O)c1cc2ccccc2[nH]1,12 µM
17,CC(C)C(=O)SCCCCCCC(=O)Nc1cccc(Oc2ccccc2)c1,25 µM

# From ChEMBL document CHEMBL1145185, “Novel inhibitors of human histone deacetylases: design, synthesis, enzyme inhibition, and cancer cell growth inhibition of SAHA-based non-hydroxamates” (J Med Chem, 2005)
